Assay results as given in ChEMBL document CHEMBL1157100, “The alkyl-connected 2-amino-6-vinylpurine (AVP) crosslinking agent for improved selectivity to the cytosine base in RNA” (Bioorg Med Chem, 2010).
Calls of active or inactive are those of the source.

Columns and labels:
Assay type in all cases: nucleic-acid assay
[1] = system: Nucleic Acid; assay: Binding affinity to FAM-tagged r-(GAAAYAAGAGGAAAGA)-RNA assessed as crosslinking by PAGE
Summary of the method: (§1)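 Reactive ODN at 10 µM with 1 µM FAM-labeled target DNA or RNA in 100 mM NaCl, 50 mM MES pH 5 plus RNase OUT, mixed at 0 °C and then incubated at 37 °C. Reactions were stopped at set times with formamide/EDTA/bromophenol blue buffer. Products were resolved on 15% denaturing polyacrylamide gel with 7 M urea, and FAM band intensities were quantified to give crosslinking yield.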

[2] = system: Nucleic Acid; assay: Binding affinity to FAM-tagged d-(GAAAYAAGAGGAAAGA)-DNA assessed as crosslinking at 10 uM by alkylation method; summary of the method: as §1
[3] = system: Nucleic Acid; assay: Binding affinity to FAM-tagged r-(GAAAYAAGAGGAAAGA)-RNA assessed as crosslinking at 10 uM by alkylation method; summary of the method: as §1

Measured: Activity

CSCCc1nc(N)nc2c1ncn2CC[C@H]1C[C@H](OP(=O)(O)OC[C@H]2O[C@@H](n3cc(C)c(=O)[nH]c3=O)C[C@@H]2OP(=O)(O)OC[C@H]2O[C@@H](n3cc(C)c(=O)[nH]c3=O)C[C@@H]2OP(=O)(O)OC[C@H]2O[C@@H](n3ccc(N)nc3=O)[C@H](O)[C@@H]2OP(=O)(O)OC[C@H]2O[C@@H](n3cc(C)c(=O)[nH]c3=O)C[C@@H]2OP(=O)(O)OC[C@H]2O[C@@H](n3ccc(N)nc3=O)[C@H](O)[C@@H]2OP(=O)(O)OC[C@H]2O[C@@H](n3ccc(N)nc3=O)[C@H](O)[C@@H]2OP(=O)(O)OC[C@H]2O[C@@H](n3cc(C)c(=O)[nH]c3=O)C[C@@H]2OP(=O)(O)OC[C@H]2O[C@@H](n3cc(C)c(=O)[nH]c3=O)C[C@@H]2OP(=O)(O)OC[C@H]2O[C@@H](n3cc(C)c(=O)[nH]c3=O)C[C@@H]2OP(=O)(O)OC[C@H]2O[C@@H](n3ccc(N)nc3=O)[C@H](O)[C@@H]2OP(=O)(O)OC[C@H]2O[C@@H](n3cc(C)c(=O)[nH]c3=O)C[C@@H]2OP(=O)(O)O)[C@@H](COP(=O)(O)O[C@H]2C[C@H](n3cc(C)c(=O)[nH]c3=O)O[C@@H]2COP(=O)(O)O[C@H]2C[C@H](n3cc(C)c(=O)[nH]c3=O)O[C@@H]2COP(=O)(O)O[C@H]2C[C@H](n3cc(C)c(=O)[nH]c3=O)O[C@@H]2COP(=O)(O)O[C@H]2[C@@H](O)[C@H](n3ccc(N)nc3=O)O[C@@H]2CO)O1
active: [1] | [2] | [3]
